XBP1 UPR activ = activators of adaptive XBP1 UPR arm, primary screen, cell-based, CHO-XBP1 luciferase reporter, luminescence, uHTS; IRE1-XBP1 UPR activation; percent of tunicamycin response, DMSO as zero; activation, % at 20 µM; hit rate 0.33% among 330,000;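 active = versus positive control, 20 µM dose yields 30% or more activation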;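 also: 100% = tunicamycin at 10 µg/mL and 0% = DMSO only wells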
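Test system: CHO-XBP1 luciferase reporter cells | Buffer or medium: Serum-containing F12 medium, 10% FBS | Schedule: 6 h compound exposure at 37 °C, 5% CO2 | Detection: Steady-Glo luciferase glow luminescence, 10 min after reagent addition | Read-out basis: Activation, % of tunicamycin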
UPR CHOP act = activators of apoptotic CHOP UPR arm, primary screen, cell-based, CHO-CHOP luciferase reporter, luminescence, uHTS | UPR activation; percent of tunicamycin response over DMSO baseline | activation, % at 10 µM | hit rate 0.34% among 330,000 | AID 449763, 2010;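 active = at 10 µM dose, activation of 40% or more, normalized to positive control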;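 also: 100% = tunicamycin at 10 µg/mL and 0% = DMSO alone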
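System: CHO-CHOP luciferase reporter cell line | Buffer or medium: F12 medium containing 10% fetal bovine serum | Doses: One dose, 10 µM in 0.5% DMSO | Times: 6 h compound exposure at 37 °C after overnight seeding | Signal: Luciferase luminescence | Read-out: % activation vs tunicamycin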
CHOP inhibitor = inhibitors of CHOP promoter induction, primary screen, cell-based, unfolded protein response, luciferase reporter; CHO-K1 CHOP-promoter luciferase, tunicamycin-induced, 15-18 h; inhibition, % at 10 µM; hit rate 3.8% among 220,000; AID 2732, 2010;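 active = compounds that reduced the stress-induced luciferase reporter signal by more than about 70% of percent inhibition, limit read from the data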;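 also: 0% = tunicamycin plus vehicle and 100% = wells without tunicamycin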
697 NFkB inh = inhibitors of PMA/ionomycin-induced NF-kB reporter, 697 cells, primary screen, B-cell NF-kB inhibitor project, cell-based, luminescence, uHTS; 697 B-cell NF-kB luciferase reporter, 16 h; inhibition, % at 4 µM; hit rate 0.33% among 330,000; in the data active = inhibition above about 35%
Gli-Sufu block = Gli-Sufu pathway antagonists, primary screen, luciferase luminescence, Sufu-KO-LIGHT cells, uHTS. hit rate 0.74% among 340,000. Sufu-KO-LIGHT fibroblasts, Gli luciferase reporter luminescence. AID 588413, 2011. inhibition, % at 5 µM;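 active = inhibition above about 55%, limit read from the data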;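 also: 0% = DMSO-treated cells and 100% = wells with medium but no cells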
Jurkat NFkB inh = inhibitors of induced NF-kB luciferase reporter, primary screen, TCR NF-kB activation inhibitor project, cell-based, luminescence, uHTS | Jurkat, PMA/ionomycin-induced NF-kB luciferase reporter | inhibition, % at 4 µM | hit rate 0.53% among 330,000 | AID 435003, 2010; in the data active = inhibition above about 50%
CHOP inh conf = retest of CHOP induction inhibitors, confirmation, cell-based; shares compounds with CHOP inhibitor; CHO-CHOP promoter luciferase reporter, tunicamycin-induced, luminescence; inhibition, % at 10 µM; hit rate 45% among 2,100; AID 504437, 2011;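 active = mean of three repeat readings of reporter signal inhibition above a set limit, cut at about 70% in these data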;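 also: 0% = tunicamycin plus vehicle and 100% = wells lacking tunicamycin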
Jurkat NFkB conf = PMA/ionomycin-induced NF-kB reporter inhibitors, Jurkat retest, confirmation, T-cell NF-kB inhibitor project, cell-based, luminescence, single concentration; inhibition, % at 4 µM; hit rate 27% among 2,700; AID 435020, 2010; Jurkat NF-kB luciferase, 16 h; shares compounds with Jurkat NFkB inh;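 active = inhibition reaching about 45% at 4 µM in either replicate, limit read from the data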;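 also: plate controls were PMA/ionomycin stimulated DMSO wells for no effect and unstimulated DMSO wells for full effect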
697 NFkB conf = PMA/ionomycin-induced NF-kB reporter inhibitors, 697 retest, confirmation, B-cell NF-kB inhibitor project, cell-based, luminescence, single concentration. hit rate 35% among 2,000. inhibition, % at 4 µM. shares compounds with 697 NFkB inh. 697 B-cell NF-kB luciferase, 16 h; in the data active = inhibition mostly above about 28%, no sharp cut-off; inactive = mostly below about 22%
Numbers without * were called inactive; x = not tested or not shown. In the library only some 3.9% were active in any assay of this set; here they are far more common.

SMILES	XBP1 UPR activ	UPR CHOP act	CHOP inhibitor	697 NFkB inh	Gli-Sufu block	Jurkat NFkB inh	CHOP inh conf	others
CCCCn1c(=O)c(C(=O)Nc2cnccn2)c(O)c2ccccc21	2.9	12.9	98.6*	-13.6	-0.9	-21.6	92.7*
Nc1cc(Cl)c2nonc2c1[N+](=O)[O-]	x	x	107.6*	x	-9.0	x	120.9*
C[n+]1c(-c2ccccc2)cc(-c2ccc(O)cc2)cc1-c1ccccc1	-2.8	4.2	14.2	17.1	11.3	2.1	x
COc1ccc(-[n+]2c(-c3ccccc3)cc(-c3ccccc3)cc2-c2ccccc2)cc1	2.8	32.0	x	17.4	83.3*	44.7	x
COC(=O)C(O)(c1ccc(NC(=S)NC(=O)c2ccc(Cl)cc2Cl)c(C)c1)C(F)(F)F (centres undefined)	-0.4	0.0	98.0*	-22.8	4.7	-0.2	106.4*
COc1ccc(CN2C(=O)NC(=O)/C(=C\c3cc(OC)c(OC)c(OC)c3)C2=O)cc1	-2.3	0.3	9.1	-22.8	6.5	-3.8	x
C=C(CO)CC1CC(O)[C@]2(C)OC3CC4OC5C[C@]6(C)O[C@]7(C)CCC8OC9C[C@]%10(C)OC%11C(C)=CC(=O)OC%11CC%10OC9C[C@@H](C)C8OC7CC6O[C@]5(C)C/C=C\C4OC3CC2O1 (some centres undefined)	2.6	3.3	40.6	18.6	10.8	23.2	x
C=C(C=O)CC1CC(O)[C@]2(C)OC3CC4OC5C[C@]6(C)O[C@]7(C)CCC8OC9C[C@]%10(C)OC%11C(C)=CC(=O)OC%11CC%10OC9C[C@@H](C)C8OC7CC6O[C@]5(C)CC5OC5C4OC3CC2O1 (some centres undefined)	-8.5	-8.9	105.1*	-390.0	74.9*	96.3*	127.1*	Jurkat NFkB conf=96.2*;697 NFkB conf=38.3*
CCCCCn1c(=O)c(C(=O)Nc2ccccc2Cl)c(O)c2ccccc21	-0.1	8.9	x	-50.8	-11.4	-17.4	x
C=CCN1C(=O)/C(=C/c2cccs2)C(=O)NC1=S	x	x	80.2*	x	-0.1	x	x
CCOC(=O)c1[nH]c2ccc(OC)cc2c1C(SCC(=O)O)c1ccc(C(F)(F)F)cc1 (centres undefined)	-1.0	3.3	x	7.3	10.6	-8.4	x
CC[n+]1c(/C=C/N(C)c2ccccc2)sc2ccc(Cl)cc21	0.9	-1.0	28.9	-16.3	85.0*	24.4	x
CCOC(=O)C1(c2ccccc2)CCN(CCc2ccc(NC(=O)CCC(=O)O)cc2)CC1	x	x	x	x	0.1	x	x
CN(C)C=C1C(=O)N(C2CCCCC2)C(=O)N(C2CCCCC2)C1=O	4.5	2.6	77.0*	8.4	-1.0	-3.2	x
O=C(COc1ccccc1)Nc1ccc(Cl)cc1C(=O)c1ccccc1	-5.5	1.0	96.4*	22.5	-9.8	-17.3	5.2
CCn1cnc2c(Nc3cccc(Cl)c3)nc(N[C@@H]3CCCC[C@@H]3N)nc21	x	x	-5.3	x	x	x	x
Oc1ccc(-[n+]2c(-c3ccccc3)cc(-c3ccccc3)cc2-c2ccccc2)cc1	8.3	38.1	x	-39.3	42.8	17.5	x
ClCCOCCCl	-0.8	3.0	x	14.8	-4.0	8.7	x
CC(=O)OC1(C)CC(C)C(=O)C(C(O)CC2CC(=O)NC(=O)C2)C1 (centres undefined)	x	x	x	x	89.3*	x	x
O=C(COC(=O)c1ccc(O)cc1)Nc1ccc(Cl)cc1C(=O)c1ccccc1	0.2	-2.2	102.2*	11.0	-5.1	-1.1	40.9
C=C1C(=O)O[C@@H]2C[C@@H](C)[C@@H]3C=CC(=O)[C@@]3(C)[C@@H](O)[C@H]12	-12.1	-9.4	107.4*	101.6*	96.7*	99.4*	119.0*	Jurkat NFkB conf=95.4*;697 NFkB conf=104.5*
CSc1nc(Cl)c(Br)c(N2CC2)n1	x	x	x	x	2.4	x	x
Cc1sc2ccccc2c1CC1=NCCN1	-9.6	0.2	-17.4	-2.7	61.4*	-15.1	x
Cc1cc(C(=O)O)c(C)n1C1CC1	-2.6	-1.2	-0.8	15.5	0.4	4.7	x
CCC(C)C1NC(=O)C(NC(=O)C(CC(C)C)N(C)C(=O)C2CCCN2C(=O)C(C)O)C(C)OC(=O)C(Cc2ccc(OC)cc2)N(C)C(=O)C2CCCN2C(=O)C(CC(C)C)NC(=O)[C@H](C)C(=O)[C@H](C(C)C)OC(=O)CC1O (some centres undefined)	x	x	x	x	89.9*	x	x
SMILES	XBP1 UPR activ	UPR CHOP act	CHOP inhibitor	697 NFkB inh	Gli-Sufu block	Jurkat NFkB inh	CHOP inh conf	others
CC(CC(C)(C)N1CC1)=NO	x	x	x	x	4.1	x	x
CC(=O)OC[C@]12CCC(C)=C[C@H]1O[C@@H]1[C@H](O)[C@@H](OC(C)=O)[C@@]2(C)[C@]12CO2	-6.4	-6.2	104.2*	98.2*	92.5*	96.7*	123.2*	Jurkat NFkB conf=99.2*;697 NFkB conf=93.8*
Nc1ccc(CC2=NCCN2)cc1	x	x	x	x	3.1	x	x
OC(c1ccccc1)(c1ccccc1)C1CN2CCC1CC2 (centres undefined)	-0.4	-0.6	1.9	-14.5	21.6	-13.8	x
CCCCCn1c(=O)c(C(=O)Nc2nc3ccccc3[nH]2)c(O)c2ccccc21	16.0	16.3	98.1*	7.3	-1.4	-1.4	108.8*
COc1ccc(CN2C(=O)NC(=O)/C(=C\c3ccco3)C2=O)cc1	4.0	0.2	104.5*	-22.8	25.3	11.2	-28.9
O=c1c2ccccc2nc(-c2cccs2)n1-c1ccccc1	-1.0	-3.0	51.5	-7.2	10.8	-1.4	x
C[C@]12CCC3C(CC[C@H]4C[C@H](O)CC[C@]34C)C1CC[C@@H]2C(=O)CO (some centres undefined)	x	x	8.1	x	x	x	x
CCN1C(=O)/C(=C/c2ccc(N(CC)CC)cc2OC)C(=O)NC1=S	2.4	3.0	99.7*	-11.9	8.6	8.5	-14.9
CCCCCCCSc1cc(OC)c(CCNC)cc1OC	6.5	-2.3	100.0*	-16.9	9.7	27.7	3.4
